Results: paper PMC9520214 (Heliyon, 2022)
“And” between values parts separate entries of the source, which are not always exact repeats. Equal entries are not always repeated. Where two headings read alike, the source gives them in different places.

Experiments:
Assay type in all cases: biochemical
hCA I = hCA I (Homo sapiens, UniProt P00915); experiment: hCA I esterase activity inhibition assay; details: for fold increase of hCA I inhibition relative to complex 2: ratio of Ki values, versus complex 2
hCA I, sequence (P00915 whole entry): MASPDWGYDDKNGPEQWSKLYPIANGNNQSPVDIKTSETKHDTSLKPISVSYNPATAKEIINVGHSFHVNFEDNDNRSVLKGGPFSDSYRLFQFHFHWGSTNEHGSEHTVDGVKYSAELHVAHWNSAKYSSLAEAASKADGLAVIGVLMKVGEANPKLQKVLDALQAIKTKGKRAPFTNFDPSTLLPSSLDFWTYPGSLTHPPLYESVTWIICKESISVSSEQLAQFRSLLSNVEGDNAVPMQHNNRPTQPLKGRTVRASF

hCA II = hCA II (Homo sapiens, UniProt P00918); experiment: hCA II esterase activity inhibition assay
Outline: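 hCA II purified from expired human erythrocytes by Sepharose-4B-L-tyrosine-sulfanilamide affinity chromatography; purity checked by SDS-PAGE; protein quantified against a bovine serum albumin standard. Esterase activity followed spectrophotometrically as p-nitrophenylacetate hydrolysis to p-nitrophenolate, absorbance change at 348 nm over 3 min at 25 °C. Inhibitor and substrate concentrations varied; IC50 and Ki derived, inhibition type from Lineweaver-Burk plots.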

AChE = AChE (Electrophorus electricus, UniProt O42275); experiment: biochemical
AChE, sequence (O42275 24-633): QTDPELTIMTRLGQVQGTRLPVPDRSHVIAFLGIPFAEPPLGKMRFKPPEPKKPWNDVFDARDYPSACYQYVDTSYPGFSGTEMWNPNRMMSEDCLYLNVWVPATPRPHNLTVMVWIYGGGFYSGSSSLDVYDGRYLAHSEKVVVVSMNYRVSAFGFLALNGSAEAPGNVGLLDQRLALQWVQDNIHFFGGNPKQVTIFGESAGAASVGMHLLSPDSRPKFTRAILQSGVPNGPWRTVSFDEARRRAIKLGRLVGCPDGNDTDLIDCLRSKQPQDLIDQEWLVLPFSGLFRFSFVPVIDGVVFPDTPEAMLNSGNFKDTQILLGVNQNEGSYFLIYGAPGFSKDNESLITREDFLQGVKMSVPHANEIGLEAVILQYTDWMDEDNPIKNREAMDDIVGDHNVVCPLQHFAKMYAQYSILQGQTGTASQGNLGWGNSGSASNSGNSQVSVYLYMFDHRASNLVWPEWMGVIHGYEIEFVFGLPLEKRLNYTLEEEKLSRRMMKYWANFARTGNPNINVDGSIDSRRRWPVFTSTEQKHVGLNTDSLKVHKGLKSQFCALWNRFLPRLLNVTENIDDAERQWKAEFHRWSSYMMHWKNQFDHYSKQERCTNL

[1] = read-out: Ki hCA I, Lineweaver-Burk, hCA I from human erythrocytes
[2] = read-out: Ki hCA II, Lineweaver-Burk, hCA II from human erythrocytes

Row | Compound | fold increase of hCA I inhibition relative to complex 2 (hCA I) | Ki (hCA I; [1]) | Ki (hCA II; [2]) | further results
1 | c1ccc(Cn2c[n+](Cc3ccccc3)c3ccccc32)cc1 [Compound 1, 1,3-dibenzylbenzimidazolium chloride] |  |  |  | IC50 (hCA I): 116 nM; Ki (hCA I): 68.5 ± 11.5 nM; IC50 (hCA II): 69.3 nM; Ki (hCA II): 49.3 ± 6.5 nM; IC50 (AChE): 86.6 nM; Ki (AChE): 64 nM and 64.1 nM
2 | dibromo[1,3-dibenzylbenzimidazol-2-ylidene]-2-aminopyridinepalladium(II) [Complex 4] | 2.83 fold | 18.1 ± 3 nM | 19.7 ± 1.9 nM | 
3 | dibromo[1,3-dibenzylbenzimidazol-2-ylidene]-3-chloropyridinepalladium(II) [Complex 3] | 2.83 fold | 10 ± 1.4 nM | 7.7 ± 0.6 nM | 
4 | dibromo[1,3-dibenzylbenzimidazol-2-ylidene]morpholinepalladium(II) [Complex 6] |  | 16.9 ± 0.3 nM | 12 nM and 12.1 nM | 
5 | dibromo[1,3-dibenzylbenzimidazol-2-ylidene]pyridinepalladium(II) [Complex 2] |  | 28.4 ± 1.2 nM | 8.3 ± 1.8 nM | fold more effective AChE inhibition than donepezil (AChE): 1.49 fold; fold more effective AChE inhibition than tacrine (AChE): 1.76 fold
6 | dibromo[1,3-dibenzylbenzimidazol-2-ylidene]triphenylphosphine palladium(II) [Complex 5] |  | 40.3 ± 2 nM | 15 nM and 15.3 nM | Ki (AChE; read-out: Ki AChE, Lineweaver-Burk, AChE from Electrophorus electricus): 23.1 ± 2.6 nM
